Data on 11 compounds can be found in PubChem BioAssay.

Structures are written as SMILES. The source made the active and inactive calls.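 Rule for the calls, unless noted: active = a full or partial loss of lipid-probe fluorescence in the fish gall bladder, intestine or both, judged by eye; inactive = no fluorescence loss, or compound toxic to the fish.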

Assay [1] can be described thus: inhibitors of TNFa-induced NFkB p65 translocation, primary screen, imaging, HUVEC, MLSMR starter and 10KST1 sets (AID 438;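 active = inhibition above 20% together with a positive visual image hit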;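 note: compound added about 3h40 before a 20 min TNFalpha stimulation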;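 for inhibition: signal is the nuclear over cytoplasmic p65 intensity ratio per well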). The following applies: HUVEC TNFa-induced p65 nuclear translocation; cell count: measured here: nuclei count (cytotoxicity indicator), at 2.08 µM; inhibition: at 2 µM, stronger effect = higher value, 0% TNFa-plus-vehicle, 100% no-TNFa wells.
Assay [2] in a line: endothelial E-selectin expression blockers – imaging, HUVEC, immunofluorescence, MLSMR starter and 10KST1 sets, primary screen (AID 487;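 active = visually confirmed hit in the image check and inhibition above 20%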;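 for inhibition: signal is fraction of cell area covered by stained E-selectin grains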;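 for nuclei count: 100% = median nuclei count of all wells on the same plate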). The following applies: HUVEC TNFalpha-induced E-selectin immunofluorescence imaging, at 2 µM; inhibition: stronger effect = higher value; nuclei count: measured here: cell number, toxicity.
The nature of assay [3]: Primary imaging screen for DUSP6 inhibitors that restore phospho-Erk in transfected HeLa cells, chemical complementation (AID 609;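 active = compounds giving at least 50% inhibition in the cell-based MKP-3 phosphatase rescue imaging test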;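 for inhibition: phospho-Erk level distribution per well compared with pooled transfected vehicle control wells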). To be noted: HeLa MKP-3 transfected, phospho-Erk imaging KS statistic, at 10 µM, cells stimulated with TPA for 15 min.
Assay [4] addresses Dual specificity protein phosphatase 6 (Homo sapiens) (UniProt Q16828). The assay is described as above. To be noted: HeLa MKP-3 transfected, phospho-Erk imaging KS statistic; at 10 µM; stronger effect = higher value; cells stimulated with TPA for 15 min.
In assay [5] the target is Voltage-gated potassium channel subunit beta-2 (Rattus norvegicus) (UniProt P62483). As to the kind of experiment: inhibitors of rat Kvbeta2 reductase activity – biochemical, NADPH fluorescence, primary screen (AID 622;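 active = fluorescence slope higher than the sample average by over 3 SD, cut at about -0.22 in these data, passing the limit was not always enough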;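 note: slope of raw intensity against log time taken from 70 to 1610 s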). The following applies: recombinant KvBeta, 4-cyanobenzaldehyde reduction, at 10 µM, stronger effect = higher value.
Voltage-gated potassium channel subunit beta-2 (Rattus norvegicus), sequence (P62483 whole entry, looked up): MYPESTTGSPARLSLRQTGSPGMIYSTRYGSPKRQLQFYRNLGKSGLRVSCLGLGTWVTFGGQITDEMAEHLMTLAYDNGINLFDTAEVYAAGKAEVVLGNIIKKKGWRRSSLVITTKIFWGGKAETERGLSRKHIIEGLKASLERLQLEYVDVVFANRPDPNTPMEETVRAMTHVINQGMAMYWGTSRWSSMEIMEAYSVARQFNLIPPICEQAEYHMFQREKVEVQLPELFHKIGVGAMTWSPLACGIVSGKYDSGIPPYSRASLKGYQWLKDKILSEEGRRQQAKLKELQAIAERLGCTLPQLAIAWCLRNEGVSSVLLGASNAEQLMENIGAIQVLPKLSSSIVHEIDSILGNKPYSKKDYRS
For assay [6] the target is unchanged. The assay can be described thus: enhancers of rat Kvbeta2 NADPH turnover – biochemical, NADPH fluorescence, primary screen (AID 623;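 active = NADPH fluorescence slope more negative than the mean of all samples by about 3 SD, 99.7% confidence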;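 note: fluorescence intensity change per second fitted from 20 to 320 s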). To be noted: Recombinant KvBeta, NADPH fluorescence decrease slope, 10 min; at 10 µM; stronger effect = lower value.
The target in assay [7] is Alpha-2C adrenergic receptor (Homo sapiens) (UniProt P18825). As to the kind of experiment: compounds altering alpha2C-coupled GIRK flux – cell-based, HEK293 alpha2C/GIRK1/2, thallium flux, primary screen (AID 624;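 active = fluorescence slope after compound addition differing from the mean of all screened samples at 99.7% confidence, in either direction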;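 note: slope of fluorescence ratio to pre-addition baseline per second over 15 to 24 s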). The following applies: thallium flux BTC fluorescence, at 10 µM, actives lie on both sides.
Alpha-2C adrenergic receptor (Homo sapiens), sequence (P18825 whole entry, looked up): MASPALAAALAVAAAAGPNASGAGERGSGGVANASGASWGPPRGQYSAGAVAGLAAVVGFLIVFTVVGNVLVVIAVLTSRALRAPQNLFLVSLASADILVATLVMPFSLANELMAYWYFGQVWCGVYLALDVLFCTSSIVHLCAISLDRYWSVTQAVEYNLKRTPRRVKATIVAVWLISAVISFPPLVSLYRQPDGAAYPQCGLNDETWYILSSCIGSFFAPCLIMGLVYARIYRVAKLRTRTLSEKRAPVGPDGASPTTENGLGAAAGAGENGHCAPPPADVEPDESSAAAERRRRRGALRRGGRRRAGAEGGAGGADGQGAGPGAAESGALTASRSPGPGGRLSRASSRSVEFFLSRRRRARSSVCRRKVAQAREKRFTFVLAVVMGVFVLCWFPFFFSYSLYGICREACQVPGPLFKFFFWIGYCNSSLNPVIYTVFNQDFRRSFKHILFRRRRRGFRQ
A short description of assay [8]: inhibitors of larval lipid processing in zebrafish, primary screen, whole organism, PED6 fluorescence, gall bladder and intestine (AID 686).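 Note: larvae 5 to 7 days old with five fish per well; signal comes from phospholipase A2 cleavage of quenched PED6 carried via bile; overnight exposure to compound and PED6 before scoring.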 The following applies: Zebrafish larvae PED6 lipid processing, fluorescence scoring; screened at 20 µM (by protocol). Put shortly:
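Doses: 20 µM single dose. Test system: live zebrafish larvae aged 5-7 days, whole organism. Quantity: five larvae per well. Measured by: By-eye fluorescence microscopy. Reagent: ingested quenched lipid PED6 at 100 nM. Read-out: visual per-well fluorescence inhibition score. Times: overnight exposure of larvae to compound plus PED6.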

Assay [9] in a line: loss of swimming-algae plug formation – whole organism, Chlamydomonas reinhardtii, WT vs cilia-less mutant, absorbance, 96-well, primary screen (AID 463189;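 active = inhibition at or above 50% relative to wild type and mutant plate controls; inactive = inhibition below 50%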;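 note: 0% = wild type cc124 cells in DMSO and 100% = ciliumless bld1 mutant cells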). To be noted: Chlamydomonas reinhardtii gravitaxis, OD600 absorbance, 2 days; at 10 µM; stronger effect = higher value.
Setting [10] is: measured here: cell density z-score.
[11] abbreviates: measured here: nuclear c-Myc green intensity z-score.
[12] abbreviates: measured here: nuclear pErk red intensity z-score, stronger effect = higher value.

Dual specificity protein phosphatase 6 (Homo sapiens), sequence (Q16828 whole entry, looked up): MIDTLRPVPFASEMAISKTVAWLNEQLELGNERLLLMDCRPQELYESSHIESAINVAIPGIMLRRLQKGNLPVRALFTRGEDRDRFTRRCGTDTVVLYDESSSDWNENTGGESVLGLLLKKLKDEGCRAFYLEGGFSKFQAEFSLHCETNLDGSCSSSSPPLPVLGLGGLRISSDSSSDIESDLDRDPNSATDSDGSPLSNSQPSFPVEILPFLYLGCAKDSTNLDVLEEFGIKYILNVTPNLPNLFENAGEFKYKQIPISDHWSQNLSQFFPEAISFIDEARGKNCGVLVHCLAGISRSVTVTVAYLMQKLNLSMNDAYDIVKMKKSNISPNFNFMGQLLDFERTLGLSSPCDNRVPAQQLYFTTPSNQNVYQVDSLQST

A word on the inhibition: it is the relative decrease from the control value, in per cent. As for `CCc1cccc(CC)c1N(COC)C(=O)Cn1nnc2ccccc21`, in [1], the cell count amounted to 369. The inhibition in assay [1] was -11% (inactive); in assay [2], -230% (inactive); in assay [4], 20.8% (inactive); in [9] it was 23.5% (inactive). The same compound had a nuclei count in assay [2] of 180%. Moreover, the results for the z-score in [3] (setting [10]), in assay [3] (setting [11]) and in assay [3] (setting [12]) were 0.728, 0.454 and -0.0174, respectively. Further, the fluorescence slope in [5] was -0.394 (inactive). Also, the NADPH fluorescence slope in [6] was -2.8e-05 (inactive). Besides, the slope in assay [7] was 0.00431 (inactive). Also, the outcome in [8] was inactive.

As for `COc1ccccc1-c1nnc2sc(COc3ccccc3)nn12`, the cell count in assay [1] was 670. Further, the inhibition in assay [1] is -8.1% (inactive); in assay [2] it was -201% (inactive); in assay [4], -16.8% (inactive); in [9], 5.33% (inactive). The same compound yielded a nuclei count in assay [2] of 161%. Also, the figures for the z-score in assay [3] (setting [10]), in [3] (setting [11]) and in [3] (setting [12]) were 0.204, -1.19 and 2.54, respectively. For the same compound, in assay [5], the fluorescence slope is -0.444 (inactive). Also, the NADPH fluorescence slope in assay [6] was -0.000151 (inactive). The slope in assay [7] is 0.00451 (inactive). Further, the call in assay [8] was inactive.

For the compound `CCN(CC)CCNC(=O)c1ccccc1N`, in assay [1], the cell count is 521. Further, the inhibition is -17.4% (inactive) in assay [1], -314% (inactive) in assay [2], -8.95% (inactive) in [4] and -5.26% (inactive) in [9]. Moreover, the nuclei count in assay [2] is 187%. The z-score is 0.845 in assay [3] (setting [10]), 0.248 in assay [3] (setting [11]) and 0.636 in assay [3] (setting [12]). The fluorescence slope in assay [5] was -0.463 (inactive). Also, the NADPH fluorescence slope in assay [6] is -0.000132 (inactive). Also, the slope in assay [7] is 0.00488 (inactive). Besides, the call in assay [8] was inactive.

As to `COc1cccc(OC)c1-c1nn2c(-c3ccco3)nnc2s1`, in assay [1], the cell count was 630. In addition, the inhibition is -5.2% (inactive) in [1], -86.6% (inactive) in assay [2], 10.1% (inactive) in assay [4] and 5.78% (inactive) in assay [9]. The compound further showed a nuclei count in assay [2] of 172%. Also, the z-score in assay [3] (setting [10]) is 0.253; in [3] (setting [11]), 0.886; in [3] (setting [12]), -0.677. For the same compound, the fluorescence slope in [5] was -0.431 (inactive). For the same compound, in assay [6], the NADPH fluorescence slope was -0.000166 (inactive). The slope in assay [7] was 0.00439 (inactive). Also, in assay [8], the compound was classed as inactive.

As for `Cc1cc(C)nc(NC2=NCC(=O)N2c2cccc(Cl)c2)n1`, the cell count in assay [1] was found to be 581. Further, the inhibition in [1] is -4.9% (inactive); in assay [2] it was -200% (inactive); in assay [4], 15.9% (inactive); in assay [9], -3.6% (inactive). Further, the nuclei count in assay [2] is 141%. Besides, the values for the z-score in [3] (setting [10]), in assay [3] (setting [11]) and in assay [3] (setting [12]) were 1.05, 1.03 and -2.43, respectively. Further, the fluorescence slope in assay [5] is -0.517 (inactive). In addition, the NADPH fluorescence slope in [6] was -4.2e-05 (inactive). The slope in assay [7] was 0.00561 (inactive). Further, the compound was classed as inactive in assay [8].

With `O=C1c2ccccc2S(=O)(=O)N1CC(O)COc1ccc(Cl)cc1` (stereo not drawn), the cell count in assay [1] was found to be 354. The inhibition in assay [1] was -14.1% (inactive); in assay [2] it was -291% (inactive); in [4] it was 1.75% (inactive); in assay [9], 1.18% (inactive). The nuclei count in [2] is 97%. Also, the z-score in [3] (setting [10]) was 0.633; in assay [3] (setting [11]), 0.437; in assay [3] (setting [12]), -1.99. In assay [5], the fluorescence slope is -0.439 (inactive). Further, the NADPH fluorescence slope in assay [6] is -8.9e-06 (inactive). Further, the slope in [7] is 0.00476 (inactive). For the same compound, the result in assay [8] was inactive.

In the case of `CCOc1cccc(-c2nnc3sc(-c4cc(OC)c(OC)c(OC)c4)nn23)c1`, the cell count in [1] is 647. The inhibition in assay [1] was -9.1% (inactive); in assay [2], -15.9% (inactive); in assay [4] it was -15% (inactive); in assay [9] it was 6.41% (inactive). In addition, the nuclei count in assay [2] was 171%. For the same compound, the z-score is 1.15 in [3] (setting [10]), 0.91 in assay [3] (setting [11]) and -0.181 in assay [3] (setting [12]). For the same compound, in assay [5], the fluorescence slope is -0.39 (inactive). Besides, the NADPH fluorescence slope in assay [6] is -0.000117 (inactive). In assay [7], the slope was 0.00923 (inactive). For the same compound, in assay [8], the compound was called inactive.

On to `COc1ccc(-c2cc(-c3ccccc3)n3ncnc3n2)cc1`, for which, in [1], the cell count turned out to be 451. The inhibition was 3.2% (inactive) in [1], -35.1% (inactive) in assay [2], -1.12% (inactive) in assay [4] and -19.8% (inactive) in [9]. The compound also registered a nuclei count in assay [2] of 162%. Also, the z-score was 1.29 in [3] (setting [10]), 1.44 in assay [3] (setting [11]) and -0.816 in [3] (setting [12]). Besides, the fluorescence slope in [5] was -0.00896 (inactive). For the same compound, the NADPH fluorescence slope in assay [6] is -5.1e-07 (inactive). Besides, the slope in assay [7] is 0.00473 (inactive). In addition, the result in [8] was inactive.

In the case of `O=C(c1ccccc1)C(CCC(CN1CCOCC1)C(=O)c1ccccc1)CN1CCOCC1` (stereo not drawn), in assay [1], the cell count is 588. In addition, the inhibition is -0.1% (inactive) in assay [1], -9.4% (inactive) in assay [2], 1.75% (inactive) in assay [4] and 24.8% (inactive) in [9]. The compound also gave a nuclei count in [2] of 109%. Besides, the z-score in [3] (setting [10]) is 0.046; in [3] (setting [11]), -0.626; in [3] (setting [12]) it was 1.7. Besides, the fluorescence slope in assay [5] was -0.59 (inactive). The NADPH fluorescence slope in assay [6] is -1.8e-05 (inactive). In addition, in assay [7], the slope is 0.00635 (inactive). In addition, the compound was called inactive in assay [8].

For `COc1ccccc1N1CCN(C2CCN(C(=O)c3cccs3)CC2)CC1`, in assay [1], the cell count was determined as 390. Also, the inhibition in assay [1] is -7.8% (inactive); in [2], -197% (inactive); in [4], -5.89% (inactive); in assay [9], 22.3% (inactive). This compound displayed a nuclei count in [2] of 173%. Further, the results for the z-score in [3] (setting [10]), in assay [3] (setting [11]) and in assay [3] (setting [12]) were -0.252, 0.0653 and 1.15, respectively. Also, in [5], the fluorescence slope is -0.397 (inactive). Further, the NADPH fluorescence slope in assay [6] is -3e-05 (inactive). In [7], the slope is 0.00342 (inactive). The compound was classed as inactive in [8].

As to `CCCCNC(=O)N(C)c1nncnc1C(=O)NC`, the cell count in [1] is 491. Also, the inhibition in assay [1] is -10.8% (inactive); in [2], -190% (inactive); in assay [4], -7.28% (inactive); in [9], -1.96% (inactive). In addition, in assay [2], the nuclei count was 191%. Also, the values for the z-score in [3] (setting [10]), in assay [3] (setting [11]) and in assay [3] (setting [12]) were 0.256, -0.788 and 0.32, respectively. Also, in assay [5], the fluorescence slope was -0.37 (inactive). The NADPH fluorescence slope in assay [6] is -2.2e-05 (inactive). Besides, the slope in assay [7] is 0.00552 (inactive). Moreover, the compound was called inactive in assay [8].
